Results published in ChEMBL document CHEMBL1773035, “SHAFTS: a hybrid approach for 3D molecular similarity calculation. 2. Prospective case study in the discovery of diverse p90 ribosomal S6 protein kinase 2 inhibitors to suppress cell migration” (J Med Chem, 2011).

Tests used:
[1] = target: T1, Ribosomal protein S6 kinase alpha-3 (Homo sapiens, UniProt P51812); assay: Inhibition of RSK2 after 60 mins
Summary of the method: (§1)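 Recombinant RSK2 (20 ng) preincubated 20 min at room temperature with compound in HEPES pH 7.4 buffer (MgCl2, EGTA, Tween 20, BGG) with 25 μM S6 peptide; started with ATP (10 μM final), 60 min at room temperature. ADP Quest fluorescence read at ex 530/em 590 nm. IC50 from curves of ≥3 independent tests, measured when inhibition at 10 μM exceeded 30%.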

HCT-116 [2] = assay: Antiproliferative activity against human HCT116 cells over expressing RSK2 after 48 hrs by MTT assay; type: functional, cell-based; settings: HCT-116, 48 h
Summary of the method: (§2)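 Formazan dissolved in DMSO, absorbance read at 570 nm. Inhibition = (1 − A570 compound/A570 control)×100. Screening concentration 100 μM (control 10 μM). IC50 from curves, ≥3 independent tests, attempted when inhibition at 100 μM exceeded 40%.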

MDA-MB-231 [3] = assay: Antiproliferative activity against human MDA-MB-231 cells over expressing RSK2 at 100 uM after 48 hrs by MTT assay; type: functional; settings: MDA-MB-231, 48 h; summary of the method: as §2
MCF7 [4] = assay: Antiproliferative activity against human MCF7 cells over expressing RSK2 at 100 uM after 48 hrs by MTT assay; type: functional; settings: MCF7, 48 h; summary of the method: as §2
MCF7 [5] = assay: Antiproliferative activity against human MCF7 cells over expressing RSK2 after 48 hrs by MTT assay; type: functional, cell-based; settings: MCF7, 48 h; summary of the method: as §2
HCT-116 [6] = assay: Antiproliferative activity against human HCT116 cells over expressing RSK2 at 100 uM after 48 hrs by MTT assay; type: functional; settings: HCT-116, 48 h; summary of the method: as §2
MDA-MB-231 [7] = assay: Antiproliferative activity against human MDA-MB-231 cells over expressing RSK2 after 48 hrs by MTT assay; type: functional, cell-based; settings: MDA-MB-231, 48 h; summary of the method: as §2
[8] = target: Mast/stem cell growth factor receptor Kit (Homo sapiens) (UniProt P10721); assay: Inhibition of c-Kit at 10 uM by ELISA based method
Summary of the method: (§3)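 Tyrosine kinase profiling by ELISA-based method, ATP at Km for each enzyme; percent inhibition at 10 μM, mean of at least two independent tests.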

[9] = target: Vascular endothelial growth factor receptor 2 (Homo sapiens) (UniProt P35968); assay: Inhibition of KDR at 10 uM by ELISA based method; summary of the method: as §3
[10] = target: Mitogen-activated protein kinase 8 (Homo sapiens) (UniProt P45983); assay: Inhibition of JNK1 at 1 uM
[11] = target: T1, Ribosomal protein S6 kinase alpha-3; settings: 1 uM
MCF7 [12] = assay: Antiproliferative activity against human MCF7 cells over expressing RSK2 at 10 uM after 48 hrs by MTT assay; type: functional; settings: MCF7, 48 h
MDA-MB-231 [13] = assay: Antiproliferative activity against human MDA-MB-231 cells over expressing RSK2 at 10 uM after 48 hrs by MTT assay; type: functional; settings: MDA-MB-231, 48 h
[14] = target: Platelet-derived growth factor receptor beta (Homo sapiens) (UniProt P09619); assay: Inhibition of PDGFRbeta at 10 uM by ELISA based method; summary of the method: as §3
[15] = target: Vascular endothelial growth factor receptor 1 (Homo sapiens) (UniProt P17948); assay: Inhibition of Flt1 at 10 uM by ELISA based method; summary of the method: as §3
[16] = target: Mitogen-activated protein kinase 1 (Homo sapiens) (UniProt P28482); assay: Inhibition of ERK2 at 1 uM
[17] = target: Fibroblast growth factor receptor 1 (Homo sapiens) (UniProt P11362); assay: Inhibition of FGFR1 at 10 uM by ELISA based method; summary of the method: as §3
[18] = target: Proto-oncogene tyrosine-protein kinase Src (Homo sapiens) (UniProt P12931); assay: Inhibition of c-Src at 10 uM by ELISA based method; summary of the method: as §3
[19] = target: Tyrosine-protein kinase ABL1 (Homo sapiens) (UniProt P00519); assay: Inhibition of ABL at 10 uM by ELISA based method; summary of the method: as §3
[20] = target: Epidermal growth factor receptor (Homo sapiens) (UniProt P00533); assay: Inhibition of EGFR at 10 uM by ELISA based method; summary of the method: as §3
Sequence of Epidermal growth factor receptor (Homo sapiens) (P00533 whole entry): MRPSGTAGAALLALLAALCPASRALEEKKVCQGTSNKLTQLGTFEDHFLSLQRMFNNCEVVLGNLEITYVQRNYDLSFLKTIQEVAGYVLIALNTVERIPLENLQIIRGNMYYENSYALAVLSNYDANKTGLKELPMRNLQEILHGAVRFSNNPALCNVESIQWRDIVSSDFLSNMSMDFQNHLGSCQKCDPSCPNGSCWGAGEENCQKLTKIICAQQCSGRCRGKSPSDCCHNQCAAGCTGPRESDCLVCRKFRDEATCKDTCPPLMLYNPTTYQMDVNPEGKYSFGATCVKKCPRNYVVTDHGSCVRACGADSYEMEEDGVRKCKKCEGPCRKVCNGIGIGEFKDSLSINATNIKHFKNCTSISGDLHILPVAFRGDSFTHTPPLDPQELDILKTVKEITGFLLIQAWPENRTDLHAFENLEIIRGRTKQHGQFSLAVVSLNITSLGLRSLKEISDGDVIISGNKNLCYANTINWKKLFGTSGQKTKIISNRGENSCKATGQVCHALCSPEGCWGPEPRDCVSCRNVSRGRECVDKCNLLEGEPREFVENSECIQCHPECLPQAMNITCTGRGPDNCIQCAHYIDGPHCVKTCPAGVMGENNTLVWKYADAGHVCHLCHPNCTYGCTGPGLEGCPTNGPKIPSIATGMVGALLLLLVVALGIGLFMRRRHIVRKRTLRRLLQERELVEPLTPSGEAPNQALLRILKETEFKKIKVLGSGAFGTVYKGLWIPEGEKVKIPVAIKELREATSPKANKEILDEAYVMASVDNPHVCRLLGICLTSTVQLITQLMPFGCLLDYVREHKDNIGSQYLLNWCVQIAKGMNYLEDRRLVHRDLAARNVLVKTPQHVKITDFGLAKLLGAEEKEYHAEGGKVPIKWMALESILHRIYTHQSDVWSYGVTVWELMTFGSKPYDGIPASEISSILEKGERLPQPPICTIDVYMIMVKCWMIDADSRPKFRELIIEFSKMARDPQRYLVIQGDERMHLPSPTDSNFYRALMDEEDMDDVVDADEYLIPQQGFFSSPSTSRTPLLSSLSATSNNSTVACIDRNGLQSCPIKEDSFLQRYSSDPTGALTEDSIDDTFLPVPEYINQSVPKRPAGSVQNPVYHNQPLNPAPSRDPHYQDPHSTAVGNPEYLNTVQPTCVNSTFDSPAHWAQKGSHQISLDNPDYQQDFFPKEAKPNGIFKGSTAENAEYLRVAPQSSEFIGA

[21] = target: Mitogen-activated protein kinase 14 (Homo sapiens) (UniProt Q16539); assay: Inhibition of p38alpha at 1 uM
Sequence of Mitogen-activated protein kinase 14 (Homo sapiens) (Q16539 whole entry): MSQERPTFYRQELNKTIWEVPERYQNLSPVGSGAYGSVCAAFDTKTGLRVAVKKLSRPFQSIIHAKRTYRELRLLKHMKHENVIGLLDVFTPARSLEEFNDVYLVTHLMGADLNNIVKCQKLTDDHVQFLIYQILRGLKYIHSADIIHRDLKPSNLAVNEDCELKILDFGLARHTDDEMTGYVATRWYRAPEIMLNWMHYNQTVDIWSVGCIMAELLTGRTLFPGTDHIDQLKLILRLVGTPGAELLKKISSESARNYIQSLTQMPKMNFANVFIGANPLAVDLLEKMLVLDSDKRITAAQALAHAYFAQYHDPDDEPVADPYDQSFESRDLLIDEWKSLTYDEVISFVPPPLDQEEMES

[22] = target: Protein kinase C alpha type (Homo sapiens) (UniProt P17252); assay: Inhibition of PKCalpha at 1 uM
[23] = target: Ephrin type-A receptor 2 (Homo sapiens) (UniProt P29317); assay: Inhibition of EPHA2 at 10 uM by ELISA based method; summary of the method: as §3
Sequence of Ephrin type-A receptor 2 (Homo sapiens) (P29317 whole entry): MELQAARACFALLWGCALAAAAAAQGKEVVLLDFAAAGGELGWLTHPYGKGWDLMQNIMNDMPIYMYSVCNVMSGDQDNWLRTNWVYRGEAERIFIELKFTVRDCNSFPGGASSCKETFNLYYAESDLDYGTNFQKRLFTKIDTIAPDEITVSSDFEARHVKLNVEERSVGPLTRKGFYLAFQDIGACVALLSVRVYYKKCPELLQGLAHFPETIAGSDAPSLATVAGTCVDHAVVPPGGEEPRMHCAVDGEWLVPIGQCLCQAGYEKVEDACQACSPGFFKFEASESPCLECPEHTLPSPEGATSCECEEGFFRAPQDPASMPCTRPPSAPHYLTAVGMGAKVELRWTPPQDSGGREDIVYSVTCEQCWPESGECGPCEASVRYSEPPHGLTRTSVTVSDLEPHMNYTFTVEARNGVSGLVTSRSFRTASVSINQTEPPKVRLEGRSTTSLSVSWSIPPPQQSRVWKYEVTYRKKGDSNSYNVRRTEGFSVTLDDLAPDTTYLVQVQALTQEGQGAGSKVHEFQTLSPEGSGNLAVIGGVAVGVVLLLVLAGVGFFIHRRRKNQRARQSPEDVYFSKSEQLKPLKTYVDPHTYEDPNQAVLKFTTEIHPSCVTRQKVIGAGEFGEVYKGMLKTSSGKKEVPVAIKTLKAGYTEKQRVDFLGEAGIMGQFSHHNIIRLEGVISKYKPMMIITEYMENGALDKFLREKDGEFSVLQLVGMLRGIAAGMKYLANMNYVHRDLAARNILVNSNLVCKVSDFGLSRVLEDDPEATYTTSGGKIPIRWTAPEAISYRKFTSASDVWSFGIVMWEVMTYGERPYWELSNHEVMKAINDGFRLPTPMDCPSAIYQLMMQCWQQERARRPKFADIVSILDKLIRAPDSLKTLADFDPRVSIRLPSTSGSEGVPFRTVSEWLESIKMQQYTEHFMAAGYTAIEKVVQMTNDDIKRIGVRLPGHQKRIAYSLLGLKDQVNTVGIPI

[24] = target: Platelet-derived growth factor receptor alpha (Homo sapiens) (UniProt P16234); assay: Inhibition of PDGFRalpha at 10 uM by ELISA based method; summary of the method: as §3
HCT-116 [25] = assay: Antiproliferative activity against human HCT116 cells over expressing RSK2 at 10 uM after 48 hrs by MTT assay; type: functional; settings: HCT-116, 48 h
[26] = target: Ribosomal protein S6 kinase beta-1 (Homo sapiens) (UniProt P23443); assay: Inhibition of p70S6K at 1 uM
Sequence of Ribosomal protein S6 kinase beta-1 (Homo sapiens) (P23443 whole entry, looked up): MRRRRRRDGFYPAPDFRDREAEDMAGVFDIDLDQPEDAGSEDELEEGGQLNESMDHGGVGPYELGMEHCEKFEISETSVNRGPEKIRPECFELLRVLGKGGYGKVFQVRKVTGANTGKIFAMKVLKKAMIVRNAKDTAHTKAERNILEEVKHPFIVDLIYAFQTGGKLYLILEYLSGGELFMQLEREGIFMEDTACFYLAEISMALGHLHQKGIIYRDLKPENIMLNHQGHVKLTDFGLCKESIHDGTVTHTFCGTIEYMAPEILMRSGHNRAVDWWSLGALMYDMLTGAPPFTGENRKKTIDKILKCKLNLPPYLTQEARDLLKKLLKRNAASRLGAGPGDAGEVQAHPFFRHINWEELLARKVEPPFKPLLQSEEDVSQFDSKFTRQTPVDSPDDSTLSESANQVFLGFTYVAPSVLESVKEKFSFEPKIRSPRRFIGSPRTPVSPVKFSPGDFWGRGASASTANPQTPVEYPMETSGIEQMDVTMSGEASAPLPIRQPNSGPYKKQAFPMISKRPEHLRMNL

[27] = target: 3-phosphoinositide-dependent protein kinase 1 (Homo sapiens) (UniProt O15530); assay: Inhibition of PDK1 at 1 uM
[28] = target: Proto-oncogene tyrosine-protein kinase receptor Ret (Homo sapiens) (UniProt P07949); assay: Inhibition of RET at 10 uM by ELISA based method; summary of the method: as §3
Sequence of Proto-oncogene tyrosine-protein kinase receptor Ret (Homo sapiens) (P07949 whole entry): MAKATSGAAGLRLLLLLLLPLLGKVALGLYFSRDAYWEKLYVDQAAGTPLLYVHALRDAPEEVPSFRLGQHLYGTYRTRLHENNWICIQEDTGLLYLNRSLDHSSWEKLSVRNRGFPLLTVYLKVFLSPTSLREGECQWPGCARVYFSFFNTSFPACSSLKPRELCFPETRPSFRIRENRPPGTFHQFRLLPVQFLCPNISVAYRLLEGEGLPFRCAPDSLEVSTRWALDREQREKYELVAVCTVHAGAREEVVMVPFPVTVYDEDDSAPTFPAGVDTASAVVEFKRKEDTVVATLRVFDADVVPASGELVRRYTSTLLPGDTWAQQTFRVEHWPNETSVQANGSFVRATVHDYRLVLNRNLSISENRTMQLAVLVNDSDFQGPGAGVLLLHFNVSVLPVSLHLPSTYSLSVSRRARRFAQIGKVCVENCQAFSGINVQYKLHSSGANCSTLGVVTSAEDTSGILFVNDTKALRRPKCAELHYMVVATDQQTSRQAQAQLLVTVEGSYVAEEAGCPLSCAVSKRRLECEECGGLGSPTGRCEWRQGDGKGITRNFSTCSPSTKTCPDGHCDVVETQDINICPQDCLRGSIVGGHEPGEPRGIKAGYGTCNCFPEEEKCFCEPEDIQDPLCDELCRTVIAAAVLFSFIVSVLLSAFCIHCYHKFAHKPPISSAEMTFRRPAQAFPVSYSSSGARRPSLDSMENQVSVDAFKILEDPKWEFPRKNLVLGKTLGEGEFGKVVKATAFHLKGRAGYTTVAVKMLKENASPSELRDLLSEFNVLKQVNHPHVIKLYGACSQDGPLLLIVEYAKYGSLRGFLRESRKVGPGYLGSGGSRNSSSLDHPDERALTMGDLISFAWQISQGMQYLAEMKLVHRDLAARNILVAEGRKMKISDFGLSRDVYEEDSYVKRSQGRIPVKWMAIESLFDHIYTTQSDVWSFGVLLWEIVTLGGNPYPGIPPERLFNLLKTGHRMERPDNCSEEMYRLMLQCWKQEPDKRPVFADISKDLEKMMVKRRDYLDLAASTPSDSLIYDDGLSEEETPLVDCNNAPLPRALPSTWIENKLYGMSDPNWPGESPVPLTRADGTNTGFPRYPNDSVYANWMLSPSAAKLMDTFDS

[29] = target: Ribosomal protein S6 kinase alpha-5 (Homo sapiens) (UniProt O75582); settings: 1 uM
[30] = target: Mitogen-activated protein kinase 9 (Homo sapiens) (UniProt P45984); assay: Inhibition of JNK2 at 10 uM
Summary of the method: (§4)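 Serine/threonine kinase profiling by an outside contract service following manufacturer protocols, ATP at Km for each enzyme; percent inhibition at 10 μM.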

[31] = target: Ribosomal protein S6 kinase beta-1 (Homo sapiens) (UniProt P23443); assay: Inhibition of p70S6K at 10 uM; summary of the method: as §4
[32] = target: Mitogen-activated protein kinase 14 (Homo sapiens) (UniProt Q16539); assay: Inhibition of p38alpha at 10 uM; summary of the method: as §4
[33] = target: Serine/threonine-protein kinase pim-1 (Homo sapiens) (UniProt P11309); assay: Inhibition of PIM1 at 10 uM; summary of the method: as §4
[34] = target: RAC-alpha serine/threonine-protein kinase (Homo sapiens) (UniProt P31749); assay: Inhibition of AKT1 at 10 uM; summary of the method: as §4
[35] = target: Mitogen-activated protein kinase 3 (Homo sapiens) (UniProt P27361); assay: Inhibition of ERK1 at 10 uM; summary of the method: as §4
[36] = target: Ribosomal protein S6 kinase alpha-5 (Homo sapiens) (UniProt O75582); assay: Inhibition of MSK1 at 10 uM; summary of the method: as §4
[37] = target: 3-phosphoinositide-dependent protein kinase 1 (Homo sapiens) (UniProt O15530); assay: Inhibition of PDK1 at 10 uM
[38] = target: Glycogen synthase kinase-3 alpha (Homo sapiens) (UniProt P49840); assay: Inhibition of GSK3alpha at 10 uM; summary of the method: as §4
[39] = target: T1, Ribosomal protein S6 kinase alpha-3; assay: Inhibition of RSK2 at 10 uM; summary of the method: as §1

T1 sequence (P51812 whole entry): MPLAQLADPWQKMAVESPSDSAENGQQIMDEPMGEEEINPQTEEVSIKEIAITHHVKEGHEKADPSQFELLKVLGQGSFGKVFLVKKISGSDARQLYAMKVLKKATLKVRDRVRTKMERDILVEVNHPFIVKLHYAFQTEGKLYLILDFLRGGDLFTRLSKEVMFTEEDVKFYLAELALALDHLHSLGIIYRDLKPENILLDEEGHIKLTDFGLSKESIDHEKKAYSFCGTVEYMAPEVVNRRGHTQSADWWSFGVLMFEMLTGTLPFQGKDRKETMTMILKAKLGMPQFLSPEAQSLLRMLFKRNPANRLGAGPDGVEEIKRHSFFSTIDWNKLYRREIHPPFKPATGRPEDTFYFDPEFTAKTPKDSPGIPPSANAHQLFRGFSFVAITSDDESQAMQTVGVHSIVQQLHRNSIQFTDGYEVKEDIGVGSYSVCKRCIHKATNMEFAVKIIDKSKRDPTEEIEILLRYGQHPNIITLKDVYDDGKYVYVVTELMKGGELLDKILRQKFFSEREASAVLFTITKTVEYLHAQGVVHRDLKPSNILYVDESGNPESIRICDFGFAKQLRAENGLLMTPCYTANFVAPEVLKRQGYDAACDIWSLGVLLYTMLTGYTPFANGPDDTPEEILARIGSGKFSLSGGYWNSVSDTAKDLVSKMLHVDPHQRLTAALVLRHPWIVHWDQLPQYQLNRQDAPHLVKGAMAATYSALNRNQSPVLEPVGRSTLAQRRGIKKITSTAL

For `Cc1ccc2nc(-c3cc(N)cc(C)c3O)oc2c1`, the IC50 [1] was 1.38 µM, the IC50 (HCT-116 [2]) was over 100 µM and the inhibition at 100 µM (MDA-MB-231 [3]) was 54.7%. For the same compound, the inhibition at 100 µM (MCF7 [4]) was 45.1%, the IC50 (MCF7 [5]) was over 100 µM and the inhibition at 100 µM (HCT-116 [6]) was 44.2%. The IC50 (MDA-MB-231 [7]) was over 100 µM.

`N#Cc1nc(/N=N/c2ccccc2)[nH]c1O` was tested, and the IC50 [1] was 7.04 µM, the inhibition at 100 µM (MDA-MB-231 [3]) was 12.1% and the inhibition at 100 µM (MCF7 [4]) was 0%. It also gave an inhibition at 100 µM (HCT-116 [6]) of 4.8%.

Compound `O=c1[nH]c(=O)c2ncc(-c3ccc(O)cc3)nc2[nH]1` has an IC50 [1] of 14.5 µM.

For `Cn1cc(C2=C(c3cn(CCCSC(=N)N)c4ccccc34)C(=O)NC2=O)c2ccccc21` [BISINDOLYLMALEIMIDE IX], the inhibition [8] was 58%, the IC50 [1] was 0.01 µM and the inhibition [9] was 74.4%. For the same compound, the inhibition [10] was 5%, the inhibition [11] was 98% and the inhibition at 10 µM (MCF7 [12]) was 95.3%. The inhibition at 10 µM (MDA-MB-231 [13]) was 97.1%, the inhibition [14] was 32.4% and the inhibition [15] was 73.2%. It also gave an inhibition [16] of 3%, an inhibition [17] of 61.2% and an inhibition [18] of 37.4%. The IC50 (HCT-116 [2]) was 0.84 µM, the inhibition [19] was 37.9% and the inhibition [20] was 36.6%. The inhibition [21] was 16%, the inhibition [22] was 97% and the IC50 (MCF7 [5]) was 1.96 µM. It also gave an IC50 (MDA-MB-231 [7]) of 1.77 µM, an inhibition [23] of 70.7% and an inhibition [24] of 32.6%. For the same compound, the inhibition at 10 µM (HCT-116 [25]) was 95.2%, the inhibition [26] was 94% and the inhibition [27] was 16%. For the same compound, the inhibition [28] was 71.8% and the inhibition [29] was 98%.

For `O=C(NNc1ccc(C(F)(F)F)cn1)c1ccccc1Cl`, the IC50 [1] was 13.2 µM.

Compound `Cc1c(O)ccc(/N=N/c2ccc(S(=O)(=O)O)cc2)c1C` has an IC50 [1] of 15.1 µM.

In the case of `COc1cc(/C=N/n2cnnc2)cc(I)c1O`, the IC50 [1] is reported as 16.2 µM.

With `Nc1n[nH]c(N)c1/N=N/c1ccc(S(N)(=O)=O)cc1` the IC50 [1] was 5.5 µM, the inhibition at 100 µM (MDA-MB-231 [3]) was 18.5% and the inhibition at 100 µM (MCF7 [4]) was 32.9%. The inhibition at 100 µM (HCT-116 [6]) was 6.98%.

In the case of `Oc1ccc(NCn2nnc3ccccc32)cc1`, the inhibition [8] is reported as 15.6%, the inhibition [30] is reported as 11% and the IC50 [1] is reported as 0.48 µM. It also gave an inhibition [31] of 6.9%, an inhibition [9] of 16.9% and an inhibition [32] of 13%. It also gave an inhibition [14] of 55.2%, an inhibition [15] of 2.4% and an inhibition [17] of 31.3%. It also gave an inhibition [18] of 14.2%, an inhibition [33] of 0.7% and an IC50 (HCT-116 [2]) of 56.2 µM. It also gave an inhibition at 100 µM (MDA-MB-231 [3]) of 98.8%, an inhibition [19] of 8.6% and an inhibition [20] of 32.4%. It also gave an inhibition [34] of 8.6%, an inhibition at 100 µM (MCF7 [4]) of 97% and an inhibition [35] of 2.8%. It also gave an inhibition [36] of 10.1%, an inhibition [37] of -5.8% and an IC50 (MCF7 [5]) of 18 µM. The inhibition at 100 µM (HCT-116 [6]) was 91.6%, the IC50 (MDA-MB-231 [7]) was 14.9 µM and the inhibition [23] was 38.2%. The inhibition [24] was -6.9%, the inhibition [38] was 29.3% and the inhibition [28] was 10%. The inhibition [39] was 89.2%.
